What was measured:
LC-2/ad cells = assay: Apoptosis assay; assay type: cell-based, human; conditions: 24-hour incubation
Procedure, shortened: (§1)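 Cells kept in F-12K or RPMI with 10% (vol/vol) FBS at 37°C in humidified 5% CO2. They were split into 10-cm dishes and, 24 hours later, exposed to a range of test compound concentrations for 24 hours. Lysates were prepared in RIPA buffer. Cleaved caspase-3 and cleaved PARP were detected by standard Western blotting.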

[1] = test system: phospho-RET, phospho-PLCγ, phospho-ERK, phospho-MEK in LC-2/ad cells; assay: Western blot of RET pathway phosphorylation; assay type: cell-based, human; conditions: 50 nmol/L to 5 μmol/L, 2 hours
[2] = test system: LC-2/ad cells (CCDC6-RET); assay: Cell viability assay; assay type: cell-based; conditions: Homo sapiens, 72 h, read-out: IC50 (cell viability)
TT cells (RET C634W) = assay: Cell viability assay; assay type: cell-based; conditions: Homo sapiens, 96 h, read-out: IC50 (cell viability)
TT cells = assay: Apoptosis assay; assay type: cell-based, human; conditions: 24-hour incubation
Procedure, shortened: as §1

[3] = test system: RET-rearranged lung cancers; conditions: cited from earlier work
HUVEC cells = conditions: at 1 μmol/L; cited from earlier work

Row | SMILES | apoptosis (cleaved caspase-3 and cleaved PARP) (LC-2/ad cells) | ERK and MEK phosphorylation [1] | IC50 [2] [nM] | IC50 (TT cells (RET C634W)) [nM] | apoptosis (cleaved caspase-3 and cleaved PARP) (TT cells) | patients requiring a dose reduction due to drug-related toxicities ([3]; phase II study) | overall response rate ([3]; phase II trial) [%] | growth inhibitory activity toward HUVEC cells (HUVEC cells)
1 | CCc1cc2c(cc1N1CCC(N3CCOCC3)CC1)C(C)(C)c1[nH]c3cc(C#N)ccc3c1C2=O [alectinib] | induced apoptosis | neither RXDX-105 nor alectinib treatment showed detectable change | 204 | 90 | no cleavage of caspase-3 and PARP was seen in the TT cells, except for the higher doses of alectinib | – | – | –
2 | COc1cc2nccc(Oc3ccc(NC(=O)C4(C(=O)Nc5ccc(F)cc5)CC4)cc3)c2cc1OC [cabozantinib] | induced apoptosis | able to decrease phospho-ERK and phospho-MEK at as low as 50 nmol/L | 98 | 77 | no cleavage of caspase-3 and PARP | approximately two thirds | 28 | –
3 | COc1cc2ncnc(Oc3cccc(NC(=O)Nc4cc(C(C)(C)C(F)(F)F)on4)c3)c2cc1OC.Cl [RXDX-105, 1-(3-(6,7-dimethoxyquinazolin-4-yloxy)phenyl)-3-(5-(1,1,1-trifluoro-2-methylpropan-2-yl)isoxazol-3-yl)urea hydrochloride] | induced apoptosis | – | – | – | no cleavage of caspase-3 and PARP | – | – | no growth inhibitory activity

Reference: publication PMC5477238 (Clinical cancer research : an official journal of the …, 2016)
